Experimental data as given in ChEMBL document CHEMBL3871264, “Design of a novel thiophene inhibitor of 15-lipoxygenase-1 with both anti-inflammatory and neuroprotective properties” (Eur J Med Chem, 2016).
pIC50: −log10 of the molar value. Activity calls are given as the source filed them. The calls are words filed in the database; no cut-off is given here.

Experiments:
[1] = target: T1, Polyunsaturated fatty acid lipoxygenase ALOX15 (Mus musculus) (UniProt P39654); assay: Inhibition of 15-LOX-1 in C57bl/6 mouse precision-cut lung slices assessed as reduction in LPS-stimulated IL-12b mRNA expression level at 5 uM incubated for 20 hrs followed by LPS stimulation for 4 hrs in presence of linoleic acid by RT-qPCR analysis
T1 sequence (whole entry): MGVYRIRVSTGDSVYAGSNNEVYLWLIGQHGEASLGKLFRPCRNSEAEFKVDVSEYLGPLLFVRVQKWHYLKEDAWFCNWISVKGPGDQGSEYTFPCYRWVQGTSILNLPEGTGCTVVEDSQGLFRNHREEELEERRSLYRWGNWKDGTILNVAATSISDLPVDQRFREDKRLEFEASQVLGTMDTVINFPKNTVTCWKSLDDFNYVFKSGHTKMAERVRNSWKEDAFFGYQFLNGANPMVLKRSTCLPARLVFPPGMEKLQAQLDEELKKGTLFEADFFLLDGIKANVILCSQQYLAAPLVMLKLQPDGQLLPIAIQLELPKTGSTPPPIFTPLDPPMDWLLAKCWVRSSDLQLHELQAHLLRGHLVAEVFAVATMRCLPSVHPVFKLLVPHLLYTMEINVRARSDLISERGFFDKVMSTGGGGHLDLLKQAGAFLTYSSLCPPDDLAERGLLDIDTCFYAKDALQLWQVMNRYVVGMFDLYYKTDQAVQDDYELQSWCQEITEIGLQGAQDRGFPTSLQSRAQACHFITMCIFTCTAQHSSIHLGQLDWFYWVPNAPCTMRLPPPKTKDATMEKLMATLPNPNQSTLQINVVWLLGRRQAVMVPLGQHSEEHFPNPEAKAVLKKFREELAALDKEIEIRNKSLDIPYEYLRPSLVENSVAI
Procedure, shortened: (§1)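 Lung slices, 250 μm, were cut from agarose-filled lungs of male C57bl/6 mice aged 8-10 weeks and cultured at 37 °C in 5% CO2 in supplemented DMEM, 3 slices per well. Inhibitor was given for 20 h with 10 μM linoleic acid. For the last 4 h, 10 ng/ml LPS plus 10 ng/ml IFNγ were added. Read-out was RT-qPCR (10 ng cDNA, GAPDH assay included), in duplicate or triplicate wells, as fold change versus LPS/linoleic acid control, with 4-6 independent experiments.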

[2] = target: T2, Polyunsaturated fatty acid lipoxygenase ALOX15 (Homo sapiens, UniProt P16050); assay: Inhibition of human 15-LOX-1 assessed as reduction in conversion of linoleic acid to 13(S)-HpODE incubated for 10 mins followed by linoleic acid addition by UV-absorbance analysis
T2 sequence (P16050 whole entry): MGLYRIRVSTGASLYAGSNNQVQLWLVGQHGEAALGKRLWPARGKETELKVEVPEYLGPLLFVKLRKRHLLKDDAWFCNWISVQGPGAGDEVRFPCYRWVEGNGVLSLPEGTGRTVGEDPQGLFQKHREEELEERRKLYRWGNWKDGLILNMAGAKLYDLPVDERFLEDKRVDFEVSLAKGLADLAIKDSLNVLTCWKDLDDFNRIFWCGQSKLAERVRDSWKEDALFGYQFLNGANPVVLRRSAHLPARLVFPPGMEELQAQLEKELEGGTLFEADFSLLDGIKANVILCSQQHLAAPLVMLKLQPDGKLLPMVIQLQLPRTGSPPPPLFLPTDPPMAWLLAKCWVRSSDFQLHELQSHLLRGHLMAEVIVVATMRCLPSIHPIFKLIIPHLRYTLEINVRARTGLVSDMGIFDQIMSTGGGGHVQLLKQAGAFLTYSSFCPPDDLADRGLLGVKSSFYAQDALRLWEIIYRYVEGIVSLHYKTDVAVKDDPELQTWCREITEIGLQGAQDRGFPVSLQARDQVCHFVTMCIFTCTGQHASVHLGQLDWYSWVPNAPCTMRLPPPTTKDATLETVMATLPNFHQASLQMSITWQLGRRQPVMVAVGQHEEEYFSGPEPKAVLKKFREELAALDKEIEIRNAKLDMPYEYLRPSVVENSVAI

[3] = target: T3, Polyunsaturated fatty acid lipoxygenase ALOX15 (Homo sapiens) (UniProt P16050); assay: Competitive inhibition of human 15-LOX-1 assessed as apparent Vmax at 15 uM by Lineweaver-Burk plot analysis (reference value: 1.6 +/- 0.2 10^-4abs/s)
T3 sequence (whole entry): T2 sequence (P16050 whole entry)
Procedure, shortened: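 Purified enzyme activity was read as UV absorbance at 234 nm of the product formed from linoleic acid substrate, in 96-well format. Substrate-dependence runs were done with and without inhibitor. Apparent Km and Vmax were derived from Lineweaver-Burk plots.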

[4] = target: T1, Polyunsaturated fatty acid lipoxygenase ALOX15 (Mus musculus); assay: Inhibition of 15-LOX-1 in mouse HT22 cells assessed as protection against glutamate-induced cell impedance at 5 to 10 uM cotreated with glutamate measured for 16 to 20 hrs by real time cell viability assay; assay type: cell-based; conditions: HT-22
Procedure, shortened: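 HT-22 cells were seeded at 8x10^3 per well, incubated overnight, then given 4 mM glutamate. Inhibitor was either co-applied (1-20 µM; PD146176 at 1 µM) or added at 10 µM 2, 4, 6 or 8 h after glutamate. Impedance was recorded in real time for 16-20 h, with cell index normalized just before glutamate addition.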

[5] = target: T1, Polyunsaturated fatty acid lipoxygenase ALOX15 (Mus musculus); assay: Inhibition of 15-LOX-1 in C57bl/6 mouse precision-cut lung slices assessed as reduction in LPS-stimulated IL-8 mRNA expression level at 50 uM incubated for 20 hrs followed by LPS stimulation for 4 hrs in presence of linoleic acid by RT-qPCR analysis; procedure, shortened: as §1
[6] = target: T1, Polyunsaturated fatty acid lipoxygenase ALOX15 (Mus musculus); assay: Inhibition of 15-LOX-1 in C57bl/6 mouse precision-cut lung slices assessed as reduction in LPS-stimulated IL-6 mRNA expression level at 50 uM incubated for 20 hrs followed by LPS stimulation for 4 hrs in presence of linoleic acid by RT-qPCR analysis; procedure, shortened: as §1
[7] = target: T1, Polyunsaturated fatty acid lipoxygenase ALOX15 (Mus musculus); assay: Inhibition of 15-LOX-1 in mouse HT22 cells assessed as inhibition of glutamate-induced lipid peroxidation at 10 uM incubated for 6 to 7 hrs by BODIPY 581/591 C11 staining based FACS analysis; assay type: cell-based; conditions: HT-22
Procedure, shortened: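 HT-22 cells were seeded at 5x10^4 per well and incubated overnight. They were then exposed to 4 mM glutamate in DMEM/10% FCS, with or without 10 µM test inhibitor or 1 µM PD146176, for 6-7 h or 14-16 h. Cells were stained with BODIPY 581/591 C11 at 2 µM final for 1 h at 37 °C. The red-to-green fluorescence shift was read by flow cytometry (488 nm excitation). At least 3 experiments were run, each in triplicate.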

[8] = target: T1, Polyunsaturated fatty acid lipoxygenase ALOX15 (Mus musculus); assay: Inhibition of 15-LOX-1 in C57bl/6 mouse precision-cut lung slices assessed as reduction in LPS-stimulated IL-6 mRNA expression level at 5 uM incubated for 20 hrs followed by LPS stimulation for 4 hrs in presence of linoleic acid by RT-qPCR analysis; procedure, shortened: as §1

CCCCNC(=O)c1cc(-c2ccccc2)sc1N
inhibition [1]: Active | pIC50 [2]: 4.91 | Vmax(app) [3]: 1.6 ×10⁻⁴ abs/s | inhibition [4]: Active | inhibition [5]: 50% | inhibition [6]: 50% | inhibition [7]: Active | inhibition [8]: Active
